TAG inh – inhibitors of triacylglycerol accumulation, primary screen, cell-based, uHTS, fluorescence, H9c2. H9c2 cells, Nile Red lipid (TAG) fluorescence; cells loaded with 200 µM oleic acid. inhibition, % at 12.5 µM. 0.66% of 230,000 active. AID 651582, 2012;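 active = pattern-corrected inhibition of lipid staining of at least 50% with the nuclear-stain viability signal not falling by more than 50%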;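 note: 0% = DMSO wells and 100% = triacsin C control wells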
GalR3 antag – GalR3 antagonists in HEK293 cells, primary screen, cell-based, fluorescence readout; HEK293 GalR3-CNG cAMP membrane potential fluorescence; galR3 body fused to GalR1 C-terminus; inhibition, % at 3 µM; 0.44% of 360,000 active; AID 651719, 2012;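 active = inhibition above the screen-wide average plus 3 SD, cut at about 13% in these data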;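 note: forskolin and galanin both at EC90 stimulate the cells; cAMP rise reported by CNG channel membrane potential dye signal; 0% = forskolin plus galanin with DMSO and 100% = forskolin alone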
MC4R antagonist – MC4R antagonists of cAMP signaling, primary screen, cell-based, TR-FRET, antagonist arm of biased-ligand search. 0.48% of 360,000 active. AID 540295, 2011. inhibition, % at 6.5 µM. MC4R-expressing cells, MTII-stimulated cAMP, LANCE TR-FRET;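 active = inhibition above its plate's cutoff, the mean of tested wells on that plate plus 3 SD, cut at about 29% in these data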;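 note: 0% = Melanotan II alone and 100% = Melanotan II plus saturating MCL0020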
Target sequence (P32245 whole entry, looked up): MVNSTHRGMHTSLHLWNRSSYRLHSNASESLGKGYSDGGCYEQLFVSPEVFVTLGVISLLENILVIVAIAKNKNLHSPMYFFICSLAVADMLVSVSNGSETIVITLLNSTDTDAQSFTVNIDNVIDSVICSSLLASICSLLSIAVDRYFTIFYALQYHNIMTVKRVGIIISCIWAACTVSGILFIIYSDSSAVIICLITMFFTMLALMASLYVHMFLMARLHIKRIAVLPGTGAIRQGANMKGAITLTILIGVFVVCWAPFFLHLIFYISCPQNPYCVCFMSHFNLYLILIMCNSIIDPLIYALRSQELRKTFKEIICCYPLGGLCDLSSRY
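System: U2OS-MC4R stable cell line; Technique: Eu-cAMP/anti-cAMP TR-FRET, emission 671 nm; Repeats: single well per compound; Also added: Melanotan II; Dosing: one concentration, 6.5 µM nominal; Schedule: 30-min compound, 1-h challenge, 1-h detection, room temperature.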
Calb FLC – C. albicans growth inhibition with fluconazole, primary screen, CaCi-2 strain, Alamar Blue fluorescence | growth inhibition, % (no concentration beside the values) | C. albicans CaCi-2 + fluconazole, 48 h | 0.57% of 300,000 active | AID 1979, 2009;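 active = growth inhibition above about 58% in most replicates, limit read from the data, passing the limit was not always enough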;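 note: all wells also contain fluconazole at 8 µg/ml as a sub-toxic cotreatment; 0% = median of DMSO wells and 100% = median of geldanamycin control wells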
MC4R ag barr – MC4R agonists recruiting beta-arrestin, primary screen, cell-based, luminescence, agonist arm of biased-ligand search; Melanocortin receptor 4 (Homo sapiens), P32245; U2OS MC4R beta-arrestin complementation; percent of melanotan II response, DMSO zero; activation, % at 8.9 µM; 0.98% of 360,000 active; AID 540308, 2011;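 active = activation above a per-plate cutoff, the mean activation of sample wells on that plate plus 3 SD, cut at about 8% in these data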
Efflux pump mplx – inhibitors of Candida efflux pumps in yeast, primary screen, S. cerevisiae, Nile Red, multiplex. 0.44% of 330,000 active. inhibition, % at 10 µM. S. cerevisiae Candida pump triplex;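 active = plate passing quality check with inhibition over a set limit, or well fluorescence over plate mean plus 4 SD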;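 note: Nile Red retained in pooled yeast measured as flow cytometry median fluorescence; 0% = buffer negative control and 100% = Enniatin B positive control; higher means more Nile Red kept so more efflux inhibition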
The depositor's hits bear a star; . = no result shown. An excerpt weighted towards active compounds, which were near 2.9% of everything screened.

SMILES | TAG inh | GalR3 antag | MC4R antagonist | Calb FLC | MC4R ag barr | Efflux pump mplx
C=CCN(CC=C)S(=O)(=O)c1ccc(C(=O)Nc2nnc(COC)o2)cc1 | . | 0 | -2 | 114* | 1 | 0
COc1ccc(CNc2cccnc2)c(OC)c1OC | -12 | -7 | 4 | . | -1 | .
Cc1ccc([C@H]2C[C@@H](O)[C@H](n3cc(C4CC4)nn3)CN2C(=O)C2CCCCC2)cc1 | -4 | -7 | 3 | . | 2 | .
Cn1c(/C=C/c2ccc(Br)cc2)nc2ccccc2c1=O | . | -8 | 26 | . | 9.0* | 0
Cc1ccc(C(=O)NC(=S)NNC(=O)c2ccccc2[N+](=O)[O-])cc1 | -4 | 0 | 12 | 114* | -1 | 0
O=C(Cc1ccccc1)Nc1ccc(C(=O)Nc2ccc(O)cc2)cc1 | . | 1 | 1 | 1 | 0 | 0
Cc1ccc(N(CCC(=O)Nc2nnc(C3CC3)s2)S(=O)(=O)c2ccccc2)cc1 | . | -7 | . | 21 | . | 10*
CC1(C)CC(=O)c2c(O)cc(OCC(=O)Nc3ccc(S(N)(=O)=O)cc3)cc2O1 | . | -8 | 3 | -2 | 0 | 0
CC(C)C[C@@H](CN)NC(=O)c1nc[nH]c1C(=O)N[C@@H](C)C(=O)CNC[C@H](C)NC(=O)c1nc[nH]c1C(=O)N[C@@H](C)C(=O)O | 0 | -1 | 5 | . | -2 | .
CC1=NNC(=O)/C1=C\c1cn(-c2ccccc2)nc1-c1ccc(F)cc1 | 14 | . | 31* | 19 | 3 | .
COc1ccc(Cn2c(-c3ccc(C)cc3)nc3c(c(=O)c4ccccc4n3C)c2=O)cc1 | -22 | -2 | 15 | 19 | 9.2* | 0
O=S1(=O)c2cc(Cl)ccc2N2CC[C@H](C2)N1Cc1ccc(Cl)c(Cl)c1 | . | -8 | . | . | . | .
CC(C)CN(C(=O)COc1ccccc1C(=O)NCc1ccccc1)C1CCS(=O)(=O)C1 (configuration not stated) | 7 | -7 | -1 | . | -1 | .
Cc1ccc(C)c(/C=C/C(=O)c2ccccc(=O)c2O)c1 | . | 2 | 6 | 98* | 1 | 0
CCOC(=O)C1=C(O)/C(=C/c2ccc(OCC(=O)O)c(OCC)c2)SC1=Nc1ccc(OC)cc1 | -2 | 1 | -5 | 0 | -2 | 0
N#C/C(=C\c1cn(Cc2ccc(F)cc2)c2ccccc12)C(=O)NCc1ccco1 | -14 | 0 | 5 | 1 | 9.1* | 0
Brc1ccc(/C=N/Nc2ccc3ccccc3n2)cc1 | . | 3 | -13 | 3 | 11* | 0
O=C(O)COc1ccc(/C=C/C(=O)c2ccc(C3CCCCC3)cc2)cc1 | . | -9 | -9 | 1 | 8.8* | 0
O=c1[nH]c(Nc2ccc3c(c2)OCCO3)nnc1Cc1ccccc1 | . | -5 | 17 | 120* | -1 | 0
CC1(C(=O)NS(=O)(=O)C2CC2)CCCN(C(=O)c2ccc(F)c(Cl)c2)C1 (configuration not stated) | 15 | -4 | 4 | . | 0 | .
O=C(NCC[C@@H]1CC[C@@H](NS(=O)(=O)c2ccccc2)[C@@H](CO)O1)c1cc(Cl)cc(Cl)c1 | . | -5 | . | . | . | .
COC(=O)C1=C(C)N(Cc2ccc(C(F)(F)F)cc2)C(=NCc2ccc(OC)cc2)NC1c1ccccc1C(F)(F)F (configuration not stated) | . | 4 | . | . | . | .
c1ccc(CNc2nc(NCc3ccccc3)c3ccccc3n2)cc1 | 20 | . | 4 | 80* | 8.6* | 0
Cc1ccc(Cn2cc(CN3CC(N4CCN(C5CCN(C)CC5)CC4)CS3(=O)=O)nn2)cc1 (configuration not stated) | . | -5 | . | . | . | .
Cc1cccc(OCCC(=O)Nc2ccc(F)c(Cl)c2)c1 | . | -4 | -1 | -21 | 8.9* | 0
C/C(=N/Nc1ccc(C)cc1)C1(C)N(O)C(C)(C)C(c2ccco2)=[N+]1[O-] (configuration not stated) | . | -6 | 6 | 112* | -1 | 0
CC/C(=N/NC(=O)c1ccccc1O)c1c(C)[nH]n(-c2ccccc2)c1=O | 7 | -6 | -1 | 101* | -1 | 0
